The source of these data is ChEMBL document CHEMBL5038583, “Highly Potent and Selective Butyrylcholinesterase Inhibitors for Cognitive Improvement and Neuroprotection” (J Med Chem, 2021).

Active and inactive are the calls of the source. The rule behind the calls is not given here.

A short description of data set [1]: Hepatotoxicity in ICR mouse assessed as morphological changes in liver at 1 g/kg, ig administered daily for 14 days analysed after 22 hrs post-administration by hematoxylin and eosin staining based analysis. Format: toxicity, tissue-based. Particulars: in vivo, po, 1000 mg/kg, 336 h, time 14 day. The procedure, abridged:
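Liver from male mice taken 22 h after compound or vehicle; hematoxylin−eosin staining, viewed at ×100.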

In the next data set the test system is Plasma. The data set can be described thus: Increase in ghrelin levels in ICR mouse plasma assessed as inhibition of BChE. The format is functional, cell-free.
Data set [2] can be described thus: Metabolic stability in human liver microsomes assessed as half life at 1 uM measured upto 45 mins in presence of NADPH by LC/MS/MS analysis. The format is ADME, Microsome. The procedure, abridged: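 Human liver microsomes 0.5 mg/mL, compound 1 μM final, NADPH 2 mM, at 37 °C. Reactions stopped at 0, 5, 15, 30 and 45 min with acetonitrile containing imipramine internal standard. LC/MS/MS quantitation relative to 0 min; initial rates used for t1/2 and intrinsic clearance; ketanserin as assay control. Mean of two independent experiments.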

Data set [3] concerns Mus musculus. In words: Antialzheimer activity in ICR mouse assessed as reduction in scopolamine-induced cognitive impairment at 30 mg/kg, ig administered for 10 consecutive days by Morris water maze test. The format is functional, organism-based. Particulars: time 10.0 day. The method, boiled down:
(§1)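 Male ICR mice (8−10 weeks, 18−20 g), n = 8 per group. Compound at 15 or 30 mg/kg intragastric in DMSO/saline (10:90), given 30 min before scopolamine 3 mg/kg i.p., for 10 consecutive days; tacrine 15 mg/kg as reference. Morris water maze: 5 days of training, probe trial on day 6 with platform removed. Escape latency and trajectory recorded; mean ± SD.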

A short description of data set [4]: Ratio of drug concentration in brain to plasma of ICR mouse at 10 mg/kg, po measured after 2 hrs. Format: ADME, organism-based. The method, boiled down: (§2)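 ICR mice given 10 mg/kg orally in 5% DMSO/40% PEG400/55% saline (1 mg/mL). Blood (retro-orbital) and brain collected at 30, 60, 120 and 240 min. Brain homogenized in 2 volumes PBS, extracted with ethyl acetate, dried and reconstituted in mobile phase. Plasma processed as in the rat study; LC/MS/MS. Brain/plasma ratios from exposures, AUC(B) vs AUC(P).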

Data set [5] in a line: AUC (0 to t) in ICR mouse plasma at 10 mg/kg, po measured upto 240 mins. Set-up: route oral, dose 10 mg/kg, time <=240. Format: ADME, organism-based. The method, boiled down: as §2
Data set [6] can be described thus: AUC (0 to t) in overnight fasted Sprague-Dawley rat at 10 mg/kg, iv measured upto 1440 mins by LC/MS/MS analysis. The format is ADME, organism-based. Set-up: route intravenous, dose 10 mg/kg, time <=1440. Particulars: in vivo, 24 h. The method, boiled down: (§3)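 Male SD rats (180−220 g), n = 8 per route, fasted overnight with water available. Single 10 mg/kg dose p.o. or i.v. in DMSO/PEG400/saline (10:80:10). Retro-orbital blood taken into heparinized tubes at 1–1440 min. Plasma precipitated with methanol containing theophylline internal standard, then LC/MS/MS against a blank-plasma standard curve. Parameters from noncompartmental extravascular analysis; mean ± SD.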

Data set [7] has as its system SH-SY5Y. The data set can be described thus: Neuroprotective activity against H2O2-induced cytotoxicity in human SH-SY5Y cells pretreated for 2 hrs followed by H2O2 stimulation and measured after 24 hrs by MTT assay. The format is functional, cell-based. Particulars: dose 2.5-10 µM, time 26.0 hrs. The procedure, abridged:
(§4)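 SH-SY5Y cells seeded at 5000 per well and grown 24 h. Pretreated 2 h with compound (2.5 or 10 μM, diluted in DMEM from 10⁻¹ M DMSO stock), then H₂O₂ 200 μM, glutamate 20 mM or aggregated Aβ1-42 15 μM for 24 h. MTT added for 4 h, formazan dissolved in DMSO, absorbance read at 492 nm. Viability relative to untreated control; mean ± SEM, n = 3.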

Data set [8] is described as follows: Ratio of Cmax in brain to plasma of ICR mouse at 10 mg/kg, po measured upto 240 mins. Format: ADME, organism-based. The method, boiled down:
as §2

The nature of data set [9]: AUC (0 to infinity) in overnight fasted Sprague-Dawley rat at 10 mg/kg, iv measured upto 1440 mins by LC/MS/MS analysis. Format: ADME, organism-based. Further details: route intravenous, dose 10 mg/kg, time <=1440. Particulars: in vivo, 24 h. The method, boiled down: as §3
Data set [10] is described as follows: Cmax in ICR mouse plasma at 10 mg/kg, po measured upto 240 mins. Further details: route oral, dose 10 mg/kg, time <=240. The format is ADME, organism-based. The method, boiled down: as §2
Data set [11] can be described thus: Cmax in overnight fasted Sprague-Dawley rat at 10 mg/kg, po measured upto 1440 mins by LC/MS/MS analysis. The format is ADME, organism-based. Further details: route oral, dose 10 mg/kg, time <=1440. Particulars: in vivo. The procedure, abridged: as §3
Data set [12] concerns Mus musculus. In words: Antialzheimer activity in scopolamine-induced ICR mouse model of cognitive impairment assessed as reduction in escape latency at 30 mg/kg, ig administered for 10 consecutive days by Morris water maze test. Format: functional, organism-based. The procedure, abridged:
as §1

The subject of data set [13] is Mus musculus. In words: Anti-alzheimer activity in scopolamine-induced ICR mouse model of cognitive impairment assessed as simplification of trajectories at 30 mg/kg, ig administered for 10 consecutive days by Morris water maze test. The format is functional, organism-based. The method, boiled down: as §1
The next data set has as its target Cholinesterase (Equus caballus, UniProt P81908). The data set can be described thus: Inhibition of equine serum BChE using butyrylthiocholine iodide as substrate preincubated for 5 mins followed by substrate addition and measured after 2 mins by DTNB-reagent based Ellman's method.
Data set [14] is described as follows: Ratio of drug concentration in brain to plasma of ICR mouse at 10 mg/kg, po measured after 0.5 hrs. Format: ADME, organism-based. The procedure, abridged: as §2
The subject of data set [15] is SH-SY5Y. The data set can be described thus: Neuroprotective activity against amyloid beta (1 to 42)-induced cytotoxicity in human SH-SY5Y cells at 2.5 uM pretreated for 2 hrs followed by amyloid beta (1 to 42) stimulation and measured after 24 hrs by MTT assay. Format: functional, cell-based. Particulars: time 26.0 hrs. The procedure, abridged:
as §4

Data set [16] relates to Mus musculus. The data set can be described thus: Anti-alzheimer activity in amyloid beta(1 to 42)-induced ICR mouse model of cognitive impairment assessed as simplification of trajectories at 15 mg/kg, ig administered at days 2 to 14 by Morris water maze test. Format: functional, organism-based. The procedure, abridged: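 ICR mice, n = 8 per group. Aggregated Aβ1-42 (5 mM DMSO stock incubated 24 h at 37 °C in saline at 2 mg/mL) given 10 μg per mouse icv on day 1; saline icv for sham. Compound 15 mg/kg intragastric on days 2−14; donepezil reference. Morris water maze training days 9−13, probe trial day 14; tracks recorded; mean ± SD.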

Another data set concerns BV-2. In words: Anti-inflammatory activity against mouse BV-2 cells assessed as blocked of LPS-induced increased ROS production by measuring green fluorescence preincubated for 1 hr by DCFH-DA staining based fluorescence microscopy. The format is functional, cell-based. The procedure, abridged: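 BV2 cells seeded at 1 × 10⁴ per well and grown 24 h at 37 °C. Compounds at various concentrations for 1 h, then LPS 2.5 μg/mL for 24 h. Washed in PBS, loaded with DCFH-DA 5 μM (final) for 30 min, washed three times. Intracellular ROS taken as green fluorescence intensity by inverted fluorescence microscopy, exposure fixed at 10.2 ms.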

In the next data set the test system is HepG2. In words: Cytotoxicity against human HepG2 cells assessed as reduction in cell viability incubated for 24 hrs by MTT assay. Format: functional, cell-based. Particulars: HepG2, 24 h. The procedure, abridged:
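Cells seeded at 1 × 10⁴/well in DMEM with 10% FBS and left overnight, then given compound (DMSO stock diluted in DMEM) for 24 h at 37 °C. MTT added for 4 h, formazan dissolved in DMSO, absorbance read at 492 nm. Viability taken as OD treated/OD DMEM × 100%; IC50 from three independent experiments, mean SD.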

Sequence of Cholinesterase (P81908 whole entry): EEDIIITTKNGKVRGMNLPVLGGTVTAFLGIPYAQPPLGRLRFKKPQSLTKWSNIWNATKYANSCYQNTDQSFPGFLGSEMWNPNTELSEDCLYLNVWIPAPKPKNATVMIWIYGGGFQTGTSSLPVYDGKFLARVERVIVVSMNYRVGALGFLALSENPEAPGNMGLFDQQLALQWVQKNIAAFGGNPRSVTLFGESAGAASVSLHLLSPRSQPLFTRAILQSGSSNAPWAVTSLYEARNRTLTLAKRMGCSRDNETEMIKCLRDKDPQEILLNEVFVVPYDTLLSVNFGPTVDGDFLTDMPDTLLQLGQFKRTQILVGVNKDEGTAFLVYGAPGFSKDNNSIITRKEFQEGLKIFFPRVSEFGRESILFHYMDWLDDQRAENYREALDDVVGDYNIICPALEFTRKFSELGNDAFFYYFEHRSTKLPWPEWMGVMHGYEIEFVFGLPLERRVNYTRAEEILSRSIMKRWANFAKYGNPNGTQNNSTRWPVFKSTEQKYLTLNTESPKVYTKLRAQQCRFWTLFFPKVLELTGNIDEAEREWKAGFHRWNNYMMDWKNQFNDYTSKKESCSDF

As to `Nc1nonc1-c1nc2ccccc2n1CC(=O)Nc1cnc2ccccc2c1`, the Activity result in data set [1] was “Non-Toxic”; in the data set on SH-SY5Y [7] it was “Dose-Dependent Effect”. The result in the data set on Plasma, in the data set with Mus musculus [3], in the data set with Mus musculus [12], in the data set on Mus musculus [13], in the data set on SH-SY5Y [15] and with Mus musculus [16] was Active. The outcome in the data set with BV-2 was Active. The half-life at 1 µM in data set [2] turned out to be 2.65 h. In data set [4], the Kp at 2 h was 2.43. In [5], the AUC(0-t) at 4 h was 94.7 ng·h/mL. Further, the AUCt in [6] was 859.64 ng·h/mL. Besides, in data set [8], the concentration ratio (Kp) at 4 h came to 0.24. For the same compound, the AUC in data set [9] was found to be 1092.11 ng·h/mL. Moreover, the results for the Cmax in data set [10] and in data set [11] were 49.9 ng/mL and 44.7 ng/mL, respectively. The results for the IC50 against Cholinesterase and with HepG2 were 0.02 µM and 84.3 µM, respectively. Also, the Kp at 0.5 h in data set [14] worked out at 1.54.
